From publication PMC3310199 (Journal of Medicinal Chemistry, 2012)
Entries after “also recorded” stand apart in the source; their conditions may differ. Where a SMILES comes first, the peptide text is derived from it. The star is where a group is joined. Cbz = O=C(OCc1ccccc1)*; CHN2 = [N-]=[N+]=C*

What was measured:
IdeS [1] = biological target: T1, IdeS (Streptococcus pyogenes, UniProt Q9F1R7); details: cited from earlier work
T1 sequence (Q9F1R7 30-339): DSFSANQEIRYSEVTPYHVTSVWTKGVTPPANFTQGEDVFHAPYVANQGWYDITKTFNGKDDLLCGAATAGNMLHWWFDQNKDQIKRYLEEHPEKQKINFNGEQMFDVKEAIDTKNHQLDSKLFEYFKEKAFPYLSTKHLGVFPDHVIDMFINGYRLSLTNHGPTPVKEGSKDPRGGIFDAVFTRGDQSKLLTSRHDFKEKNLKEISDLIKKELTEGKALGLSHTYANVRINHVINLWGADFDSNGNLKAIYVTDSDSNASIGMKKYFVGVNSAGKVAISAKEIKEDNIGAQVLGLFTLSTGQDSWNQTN

[2] = biological target: T2, streptococcal cysteine protease SpeB (Streptococcus pyogenes serotype M1, UniProt P0C0J1); test: SpeB activity assay; type: biochemical, S. pyogenes; details: SpeB 0.28 μM, 4.8 × 10^3 molar excess of peptide/analogue
T2 sequence (P0C0J1 146-398): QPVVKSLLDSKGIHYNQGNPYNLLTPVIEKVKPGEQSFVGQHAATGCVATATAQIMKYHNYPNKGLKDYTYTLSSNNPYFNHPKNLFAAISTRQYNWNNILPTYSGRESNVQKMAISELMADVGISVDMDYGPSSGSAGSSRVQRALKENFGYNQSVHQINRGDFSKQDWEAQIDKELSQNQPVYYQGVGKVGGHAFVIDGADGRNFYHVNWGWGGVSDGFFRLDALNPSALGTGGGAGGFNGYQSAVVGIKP
Outline: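 SpeB was purified from S. pyogenes strain 5448 culture medium by ammonium sulfate precipitation and ion exchange. It was activated with 2 mM DTT for 30 min at 37 °C, and active amount was set by E-64 active-site titration. Enzyme was preincubated 15 min at RT with test compound (stock 30 mM in 50% DMSO/phosphate pH 7.4). BPFA was then added (1 mM solution, 0.1 M phosphate pH 6) and OD405 change recorded. Triplicates.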

papain [3] = biological target: T3, papain (Carica papaya, UniProt P00784); test: Papain activity assay; type: biochemical; details: papain 0.9 μM, 4.8 × 10^3 molar excess of peptide/analogue
T3 sequence (P00784 134-345): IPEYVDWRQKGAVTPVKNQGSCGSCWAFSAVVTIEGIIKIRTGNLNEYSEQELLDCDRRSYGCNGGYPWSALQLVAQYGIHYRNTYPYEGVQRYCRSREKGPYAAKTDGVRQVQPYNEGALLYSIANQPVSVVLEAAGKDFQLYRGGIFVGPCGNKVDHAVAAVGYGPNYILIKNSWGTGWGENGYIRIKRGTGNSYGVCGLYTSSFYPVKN
Outline: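 Papain was taken up in pH 6.2 phosphate buffer with EDTA and DTT. It was preincubated 10 min at RT with test compound (stock 30 mM in 50% DMSO/phosphate pH 6.2). Substrate (stock 100 mM in DMSO) was added, then 2 h at 37 °C. Reactions were stopped with glacial acetic acid and cleavage read as Abs405. Duplicates were run on two separate occasions.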

IdeS [4] = biological target: T1, IdeS; type: biochemical; details: for inhibitory activity toward IdeS (Figure 4): IdeS 0.8 μM, 4.8 × 10^3 molar excess of peptide/analogue, IgG1 substrate
Outline: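 Recombinant His-Trx-IdeS was expressed in E. coli BL21, the tag removed with TEV protease, and purified by Ni2+-resin and size exclusion. Enzyme was preincubated with test compound (stock 30 mM in 50% DMSO/phosphate pH 7.4) 15 min at RT. Human IgG1 was added, then 20 min at 37 °C, stopped with iodoacetamide. Protein A-CM5 SPR was read at 190 s post-injection against no-enzyme controls, converted to fraction active IdeS via a standard curve. Triplicates.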

papain [5] = biological target: T3, papain; test: Determination of inhibition constants; type: biochemical; details: 5 μM papain, Nα-benzoyl-DL-arginine 4-nitroanilide 0.25-6 mM
Outline: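 Initial velocities were measured with or without inhibitor at Nα-benzoyl-DL-arginine 4-nitroanilide 6, 3, 1, 0.5 or 0.25 mM and 5 μM papain. Ki was derived by nonlinear regression fitted to a competitive inhibition model.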

Row | SMILES | inhibition of IdeS by known inhibitors (IdeS [1]) | inhibitory effect on SpeB activity (Figure 5A) [2] | inhibitory effect on papain activity (Figure 5B) (papain [3]) | inhibitory activity toward IdeS (Figure 4) (IdeS [4]) | also measured
1 | CC(C)C[C@H](NC(=O)C1OC1C(=O)O)C(=O)NCCCCN=C(N)N (stereo in doubt) [E64, 1-[N-[(3-trans-carboxyoxirane-2-carbonyl)-L-leucyl]amino]-4-guanidinobutane] | not inhibited | – | – | – | –
2 | CC(C)C[C@H](N)C(=O)NCC(=O)N1CCC[C@@H](N2CCC[C@H]2C(N)=O)C1 [(R)-LGpipP] | – | inhibited SpeB activity | most active analogue | – | –
3 | CC(C)C[C@H](N)C(=O)N1CCC[C@@H](NCC(N)=O)C1 [(R)-LpipG, (−)-2-[(1-L-Leucinyl-(R)-piperidin-3-yl)amino]acetamide] | – | do not inhibit SpeB | hardly affecting papain | most potent inhibitors; also recorded: potent inhibitors of IdeS | effect on initial velocities of papain activity (papain [5]): remained unchanged
4 | NC(=O)[C@@H]1CCCN1C(=O)CN[C@@H]1CCCNC1 [(R)-pipGP] | – | no inhibitory activity | even more active toward papain | most potent inhibitors; also recorded: most active inhibitors of IdeS | –
5 | CC(C)C[C@H](N)C(=O)NCC(=O)N1CCC[C@H](N2CCC[C@H]2C(N)=O)C1 [(S)-LGpipP] | – | inhibited SpeB activity | – | – | –
6 | CCN(CC(N)=O)[C@H]1CCCN(C(=O)[C@H](CC(C)C)NC(=O)[C@@H](N)CC(C)C)C1 [(S)-LLpipEtG] | – | clearly improved degree of inhibition | – | – | –
7 | CC(C)C[C@H](N)C(=O)N1CCC[C@H](NCC(=O)N2CCC[C@H]2C(N)=O)C1 [(S)-LpipGP] | – | no inhibitory activity | even more active toward papain | most potent inhibitors; also recorded: most active inhibitors of IdeS | –
8 | NC(=O)CN[C@H]1CCCNC1 [(S)-pipG, (+)-2-((S)-Piperidin-3-ylamino)acetamide] | – | do not inhibit SpeB | hardly affecting papain | most potent inhibitors; also recorded: potent inhibitors of IdeS | ligand efficiency (LE) for IdeS inhibition (IdeS [4]; binding energy per atom considered): most favorable peptide analogue in the series; effect on initial velocities of papain activity (papain [5]): remained unchanged
9 | NC(=O)[C@@H]1CCCN1C(=O)CN[C@H]1CCCNC1 [(S)-pipGP] | – | – | – | most potent inhibitors | –
10 | Cc1ccc(S(=O)(=O)N[C@@H](CCCCN)C(=O)CCl)cc1 [TLCK, tosyl lysyl chloromethyl ketone] | reported to inhibit IdeS | – | – | – | –
11 | Cc1ccc(S(=O)(=O)N[C@@H](Cc2ccccc2)C(=O)CCl)cc1 [TPCK, tosyl phenylalanyl chloromethyl ketone] | reported to inhibit IdeS | – | – | – | –
12 | CC(C)CC(NC(=O)OCc1ccccc1)C(=O)NC(C(=O)NCC(=O)C=[N+]=[N-])C(C)C (stereo not drawn) [Z-LVG CHN2, N-benzyloxycarbonyl-leucyl-valyl-glycine diazomethylketone] (Cbz-Leu-Val-Gly-CHN2; configuration not given here) | reported to inhibit IdeS | – | – | – | –
